# Neddyl block = blocks human cullin neddylation; TR-FRET cullin neddylation, biochemical; inhibition, % at 25 µM; 360,000 compounds, 0.58% hits; AID 651699; in the data active = inhibition above about 36%
# Rpn11 inh = inhibitors of human proteasome Rpn11 | human 26S proteasome, Ub4-pepOG fluorescence polarization; 20S core pre-blocked with epoxomicin | O00487 | 360,000 compounds, 0.59% hits | inhibition, % at 20 µM;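 active = inhibition at 20 µM, scaled to each plate's controls, above about 33%, limit read from the data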
# TPT1 inhibitor = blocks Candida albicans tRNA 2'-phosphotransferase | recombinant caTPT1, FP RNA substrate dephosphorylation | inhibition, % at 5 µM | 300,000 compounds, 0.81% hits;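 active = inhibition above the mean of all tested compounds plus 3 SD, set per screening campaign, cut at about 24% in these data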
# Rin1-Abl PPI inh = inhibitors of human Rin1-Abl protein interaction | TR-FRET Rin1/Abl binding, biochemical | 360,000 compounds, 0.4% hits | P00519+Q13671 | inhibition, % at 7.35 µM; in the data active = inhibition above about 5%, passing the limit was not always enough
# CSN inh = CSN deneddylation inhibition | Purified CSN, SCF-Nedd8-OG deneddylation, fluorescence polarization | inhibition, % at 12.5 µM | 360,000 compounds, 0.38% hits;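 active = pattern-corrected inhibition above about 35%, with an unprinted fluorescence ratio check between 0.5 and 1.5, limit read from the data, passing the limit was not always enough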
#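 test system = HEK293T-derived human Csn5 enzyme | amount = 0.24 nM Csn5 enzyme, final concentration | medium = Tris/NaCl/DTT buffer, pH 7.5 | schedule = 90 min reaction at room temperature | signal = FP | evaluation = inhibition of Csn5 cleavage, % | compound dosing = single dose of 12.5 µM compound with 0.25% DMSO | probe or stimulus = 10 nM SCFSkp2-Nedd8OG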
# HNF4A DNA FP = change in binding of human HNF4 alpha to DNA; P41235; HNF4a-FITC DNA binding, fluorescence polarization, 1 h; activity change, % at 10 µM; 360,000 compounds, 0.3% hits; AID 1224865; in the data active = activity change above about 30%, passing the limit was not always enough
# Target sequence (P41235 whole entry, looked up): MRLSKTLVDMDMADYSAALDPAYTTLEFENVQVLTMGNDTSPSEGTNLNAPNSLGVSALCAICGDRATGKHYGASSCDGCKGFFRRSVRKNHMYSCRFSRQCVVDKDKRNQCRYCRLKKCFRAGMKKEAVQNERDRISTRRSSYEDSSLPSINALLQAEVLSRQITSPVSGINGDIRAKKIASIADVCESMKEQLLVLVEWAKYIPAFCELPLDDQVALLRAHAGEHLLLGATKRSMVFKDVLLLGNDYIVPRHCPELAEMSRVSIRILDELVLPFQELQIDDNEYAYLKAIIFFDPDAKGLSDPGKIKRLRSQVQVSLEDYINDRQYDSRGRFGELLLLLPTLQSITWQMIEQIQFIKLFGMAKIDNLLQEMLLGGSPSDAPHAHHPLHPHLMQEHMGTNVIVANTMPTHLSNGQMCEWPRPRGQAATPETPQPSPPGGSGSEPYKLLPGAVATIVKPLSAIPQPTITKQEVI
# Rin1 Abl conf = Rin1-Abl interaction inhibition confirmation; shares compounds with Rin1-Abl PPI inh; TR-FRET Rin1-Abl binding, purified proteins; inhibition, % at 7.35 µM; 1,300 compounds, 49% hits; AID 602124
# GFP quench = quenches GFP fluorescence, counter-screen for Rin1-Abl inhibitors; 1,300 compounds, 8.5% hits; inhibition, % at 6.75 µM; shares compounds with Rin1-Abl PPI inh; inhibitors/quenchers counterscreen;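 also: ABL1-eGFP fusion protein alone without its partner RIN1-SBP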
# GFP quench dose = counter-screen for Rin1-Abl inhibitors: GFP quenchers, dose response | 230 tested, under 10 active | shares compounds with Rin1-Abl PPI inh | IC50, µM | AID 602182 | GFP fluorescence interference/quenching counterscreen; call rule not given here;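 also: ABL1-eGFP fusion protein alone without its RIN1 binding partner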
# Numbers stand for hits; n = inactive; x = not tested or not shown; ! = repeats disagree. A selection: hits, their analogues and other compounds. The true share with any hit is near 2.4%. Rule as the data show it, unless noted: active = inhibition above about 6.5%; inactive = the rest.
SMILES,Neddyl block,Rpn11 inh,TPT1 inhibitor,Rin1-Abl PPI inh,CSN inh,HNF4A DNA FP,Rin1 Abl conf,GFP quench,others
CC1Cc2cc(/C=C3/SC(=S)NC3=O)ccc2O1 (stereo not drawn),n,n,n,n,n,n,x,x,
Cc1ccccc1C(=O)N1CCC(C(=O)Nc2ccc(S(=O)(=O)N3CCCCC3)cc2)CC1,n,n,n,12,n,n,7.8,n,
COCCc1ncc(CN2CCC(C(=O)Nc3cccc(-c4cscn4)c3)CC2)cn1,n,n,n,13,n,n,7.2,n,
CCCCCCSC1=C(C#N)C(c2ccc(C)o2)CC(=O)N1 (stereo not drawn),n,n,n,n,n,n,x,x,
CC(=O)c1cccc(OCc2cc(C(=O)N(C)Cc3nccs3)no2)c1,n,n,x,n,n,n,x,x,
Cc1sc2nc(CSCC(=O)N(C)c3ccccc3)[nH]c(=O)c2c1C,n,n,n,n,n,n,x,x,
CC(=O)Oc1ccc(C(=O)NCCc2ccccc2)cc1,n,n,n,n,n,n,x,x,
C/C(=N\NC(=O)c1ccc2c(c1)OCCO2)c1ccccc1,n,n,n,6.5,n,n,n,n,
Cc1cccc(C(=O)N2CCCC(CCC(=O)N3CCN(c4ccccn4)CC3)C2)c1C (stereo not drawn),n,n,n,12,n,n,n,n,
COc1ccccc1C(=O)NCC1CCN(c2ccc(S(=O)(=O)N3CCOCC3)cc2)CC1,n,n,n,22,n,n,13,n,
O=C1N(Cc2cccnc2)C[C@@H]2C[C@@H](c3ccc4nsnc4c3)N3CCC[C@@]123,n,n,n,16,n,n,16,n,
Cc1ccc(/C=C/C(=O)c2c(C)cc(C)[nH]c2=O)cc1,n,n,n,n,n,n,x,x,
CC(NC(=O)C(=O)c1cn(CC(=O)N2CCOCC2)c2ccccc12)c1ccccc1 (stereo not drawn),n,n,n,18,n,n,n,n,
CCCNC(=O)c1cc(C2CCCCN2C(=O)c2ccc3c(c2)CCO3)on1 (stereo not drawn),n,n,x,15.0,n,n,n,n,
Cc1ccc(C)c(S(=O)(=O)N2CCN(C(=O)c3cncc(Br)c3)CC2)c1,n,n,n,n,n,n,x,x,
COc1ccc(C(NC(C)=O)c2cc(Cl)c3cccnc3c2O)cc1 (stereo not drawn),n,n,n,8.2,n,n,7.0,n,
COc1ccc(NC2SC(=O)N(C)C2=O)cc1 (stereo not drawn),n,n,n,n,n,n,x,x,
Cc1nc(NS(=O)(=O)c2ccc(Cl)s2)c2c3c(sc2n1)CCCC3,n,n,n,n,n,n,x,x,
Cc1ccc(S(=O)(=O)NC(=O)N(C)C2CCCCC2)cc1,n,n,n,n,n,n,x,x,
CCOC(=O)N1CCN(CCC(=O)Nc2ccc(C)c(Br)c2)CC1,n,n,n,5.6,n,n,n,n,
Oc1c(C(c2ccccn2)N2CCCCC2)cc(Cl)c2cccnc12 (stereo not drawn),n,n,n,22,n,n,14,n,
O=C1Nc2ccccc2N=C(c2ccccc2)c2ccccc21,n,n,n,5.9,n,n,n,n,
CC[n+]1c(C)n(C)c2cc(S(=O)(=O)N(C)C)ccc21,n,n,n,8.9,n,n,n,n,
CN(C)c1ccc(-c2[nH][nH]c(=O)c2NC(=O)c2ccc3ccccc3n2)cc1,n,n,x,36,n,n,10,n,
CC1Cc2ccccc2N1C(=O)COC(=O)/C=C/c1cccc(F)c1 (stereo not drawn),n,n,x,12,n,n,n,n,
SMILES,Neddyl block,Rpn11 inh,TPT1 inhibitor,Rin1-Abl PPI inh,CSN inh,HNF4A DNA FP,Rin1 Abl conf,GFP quench,others
Cc1ccc(NC(=O)COc2ccc(CCO)cc2-n2nc3ccccc3n2)cc1C,n,n,n,n,n,n,x,x,
CCOc1ccc(S(=O)(=O)N2CCN(C(=O)CCC(=O)N3CCOCC3)CC2)cc1,n,n,n,11,n,n,11,n,
S=C(NCCN1CCCCC1)Nc1ccccc1,n,n,n,9.0,n,n,n,n,
CCc1ccc(NC(=O)NNC(=O)c2ccc3ccccc3c2O)cc1,x,n,x,n,n,n,x,x,
NC(=S)NN=Cc1ccc(-c2ccc(S(=O)(=O)Nc3ncccn3)cc2)o1,n,n,x,n,n,n,x,x,
CC(=O)C(C(C)=O)C1(O)C(=O)c2ccccc2C1=O,n,n,n,23.2,n,n,18.7,n,GFP quench dose=n
O=C(O)c1ccc(Nc2ncnc3c2cnn3Cc2ccccc2)cc1,n,n,n,n,n,n,x,x,
COc1ccc(C(c2c(C)[nH][nH]c2=O)c2c(C)[nH][nH]c2=O)cc1Br,n,n,n,n,n,n,x,x,
OC1CCCN(Cc2nc(Cc3ccccc3Cl)no2)C1 (stereo not drawn),n,n,n,8.8,n,n,n,n,
CCOC(=O)C1CCCN(C(=O)c2ccc3ccccc3c2)CC1 (stereo not drawn),n,n,x,n,n,n,x,x,
CN1CCN(c2ccc(-c3cc(NC=O)c4ncc(-c5ccccc5)n4c3)cc2)CC1,n,n,x,n,n,n,x,x,
O=C(N/N=C/c1ccco1)c1ccc2nc[nH]c2c1,n,n,n,n,n,n,x,x,
O=C(CCC1CCCN(C(=O)C2(c3ccccc3)CC2)C1)N1CCN(c2ccccn2)CC1 (stereo not drawn),n,n,n,10.0,n,n,n,n,
CN1CCN(C(=O)c2ccc(-c3cnn(C)c3)c3ccoc23)CC1,n,n,x,n,n,n,x,x,
COc1ccccc1CNC(=O)C(=O)NCC1OCCCN1S(=O)(=O)c1ccc(F)cc1C (stereo not drawn),n,n,n,n,n,n,x,x,
Oc1ccc(/C=N/NC(=S)Nc2cccnc2)c(O)c1O,n,n,x,31,n,n,19,15,
O=C(Nc1ccc(-c2cn3ccccc3n2)cc1)c1ccc(Cl)cc1,n,n,n,n,n,n,x,x,
O=C1OC(NCc2cccnc2)(c2ccc(Cl)cc2)c2ccccc21 (stereo not drawn),n,n,n,12.4,n,n,7.4,n,
Cc1ccc(Cl)cc1N1C(=O)CC(C)(C)CC1=O,n,n,n,7.2,n,n,n,n,
COc1cc(/C=C2\SC(=S)N(CC(=O)NC3=NCCS3)C2=O)cc(OC)c1OC,n,n,n,n,n,n,x,x,
COC(=O)CCc1nc2ccccc2[nH]c1=O,n,n,n,n,n,n,x,x,
COc1ccc(-c2oc3c(c2C#CC(C)(C)O)C(OC)CCC3)cc1 (stereo not drawn),x,x,x,x,n,n,x,x,

# Assay outcomes: PubChem BioAssay, several laboratories
